In data set [1] the test system is Cryptococcus neoformans. Description: Antimicrobial activity against Cryptococcus neoformans ATCC 90113 by CLSI method. The data set is classed as functional. The procedure, abridged: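 C. neoformans in Sabouraud dextrose broth, inoculum per the 0.5 McFarland standard. Saline serial dilutions of DMSO samples were tested in duplicate, with a final top concentration of 20 μg/mL. OD 630 nm was read before and after incubation. IC50 was derived from % growth versus concentration. MIC was judged visually as the lowest concentration with no detectable growth. Amphotericin B served as the drug control.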

For data set [2], the system named is Candida albicans. Description: Antimicrobial activity against Candida albicans ATCC 90028 by CLSI method. The data set is classed as functional. A digest of the protocol: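 C. albicans inoculum was made to the 0.5 McFarland standard in Sabouraud dextrose broth or RPMI 1640. Samples came from DMSO stocks serially diluted in saline, in duplicate, starting at a final 20 μg/mL. Plates were read at OD 630 nm before and after incubation. IC50 came from the % growth versus concentration plot; MIC was the lowest concentration with no visible growth. Included: growth, solvent and blank controls, plus amphotericin B.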

Data set [3] concerns Aspergillus fumigatus. Description: Antimicrobial activity against Aspergillus fumigatus ATCC 90906 by CLSI method. The data set is classed as functional. A digest of the protocol:
(§1)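 Modified CLSI broth microdilution. DMSO stocks were serially diluted in saline and run in duplicate. Inoculum was set by the 0.5 McFarland standard in YM broth for MIC, or in RPMI-1640 + 5% Alamar Blue for IC50. The top final concentration was 20 μg/mL. Fluorescence (544ex/590em) was read before and after incubation. IC50 was taken from % growth versus concentration; MIC was read visually as no blue-to-pink change.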

For data set [4], the system named is Cryptococcus neoformans. Description: Antimicrobial activity against Cryptococcus neoformans ATCC 90113 by alamar blue assay. The data set is classed as functional, organism-based. For orientation: Resazurin is reduced to fluorescent resorufin, in cell work by metabolically active cells.
Data set [5] deals with Candida albicans. As to the kind of experiment: Antimicrobial activity against Candida albicans ATCC 90028 by alamar blue assay. The data set is classed as functional, organism-based.
The subject of data set [6] is Aspergillus fumigatus. Description: Antimicrobial activity against Aspergillus fumigatus ATCC 90906 by alamar blue assay. Type of data set: functional, organism-based. A digest of the protocol:
as §1

Data set [7] is described as follows: Cytotoxicity against african green monkey Vero cells after 48 hrs by neutral red assay. The data set is classed as cell-based. The following applies: chlorocebus sabaeus, read-out: TC50. A digest of the protocol:
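VERO kidney cells were seeded at 25,000 cells/well and incubated 24 h. Samples were added up to 10 μg/mL and incubated a further 48 h. Viable cells were counted by neutral red uptake. IC50 came from growth-inhibition dose curves. Doxorubicin was the positive control and DMSO the vehicle control.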

The subject of data set [8] is Nakaseomyces glabratus. As to the kind of experiment: Antimicrobial activity against Candida glabrata ATCC 90030 by CLSI method. The data set is classed as functional. The procedure, abridged: (§2)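 Modified CLSI microdilution. DMSO samples were serially diluted in saline and tested in duplicate against inoculum adjusted by the 0.5 McFarland standard. The final test range started at 20 μg/mL. Plates were read before and after incubation. IC50 came from % growth versus concentration; MIC was the lowest concentration without visible growth. Growth, solvent, blank and amphotericin B controls were on each plate.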

Data set [9] deals with Pichia kudriavzevii. As to the kind of experiment: Antimicrobial activity against Candida krusei ATCC 6258 by CLSI method. The data set is classed as functional. A digest of the protocol:
as §2

In data set [10] the test system is Nakaseomyces glabratus. As to the kind of experiment: Antimicrobial activity against Candida glabrata ATCC 90030 by alamar blue assay. Type of data set: functional, organism-based.
The test system of data set [11] is Pichia kudriavzevii. Description: Antimicrobial activity against Candida krusei ATCC 6258 by alamar blue assay. The data set is classed as functional, organism-based.
Data set [12] in a line: Selectivity index, ratio of TC50 for african green monkey Vero cells to IC50 for Cryptococcus neoformans ATCC 90113. The following applies: read-out: Selectivity Index. Type of data set: toxicity, cell-based.

SMILES strings stand for the structures. ≈ marks a conversion by molar mass, not a printed value.

As usually defined, the MIC is the lowest concentration found to suppress growth. One may read the IC50 as the concentration needed to halve the response being measured.

As to `Brc1cccc(Sc2cc3ccccc3[n+](CCCCCc3ccccc3)c2)c1.[I-]`, the MFC in [1] was 10 µg/mL; in data set [2], over 20 µg/mL; in data set [3], over 20 µg/mL. Also, the minimal inhibitory concentration (MIC) was determined as 5 µg/mL in [1], 20 µg/mL in data set [2] and 10 µg/mL in data set [3]. In addition, the half-inhibitory concentration (IC50) was found to be 2 µg/mL in data set [4], 10 µg/mL in [5] and 2.5 µg/mL in [6]. The CC50 at 48 h in [7] is over 10 µg/mL.
Consider `COc1cccc(Sc2cc3ccccc3[n+](CCCCCc3ccccc3)c2)c1.[I-]`, for which the MFC in [1], in data set [2] and in [3] was over 20 µg/mL in each case. Also, the results for the MIC in data set [1], in data set [2] and in [3] were 20 µg/mL, over 20 µg/mL and 5 µg/mL, respectively. Besides, the IC50 in [4] was 10 µg/mL; in data set [5], over 20 µg/mL; in data set [6] it was 3.5 µg/mL. In addition, in [7], the CC50 at 48 h is over 10 µg/mL.
With `Brc1ccccc1Sc1cc2ccccc2[n+](CCCCCC2CCCCC2)c1.[I-]`, the MFC in data set [1] was 1.3 µg/mL; in data set [2] it was 2.5 µg/mL; in [3] it was 20 µg/mL; in data set [8], 10 µg/mL; in data set [9], 1.3 µg/mL. Further, the minimal inhibitory concentration (MIC) in data set [1] was found to be 0.6 µg/mL; in data set [2] it was 2.5 µg/mL; in data set [3] it was 2.5 µg/mL; in data set [8], 5 µg/mL; in data set [9], 0.6 µg/mL. Besides, the concentration for half-maximal inhibition (IC50) in data set [4] turned out to be 0.3 µg/mL; in [5], 1.4 µg/mL; in data set [6] it was 2 µg/mL; in data set [10], 3.2 µg/mL; in [11] it was 0.3 µg/mL. Also, the CC50 at 48 h in data set [7] is 9.7 µg/mL. Also, the selectivity ratio in data set [12] worked out at 32.
Regarding `Cc1ccc(Sc2cc3ccccc3[n+](CCCCCC3CCCCC3)c2)cc1.[I-]`, the MFC was found to be 1.3 µg/mL in [1]; 5 µg/mL in [2]; 5 µg/mL in data set [3]; 10 µg/mL in data set [8]; 1.3 µg/mL in data set [9]. Also, the MIC in data set [1] turned out to be 0.3 µg/mL; in data set [2], 2.5 µg/mL; in data set [3], 5 µg/mL; in data set [8], 10 µg/mL; in data set [9], 0.6 µg/mL. Further, the IC50 in [4] was determined as 0.2 µg/mL; in [5] it was 1.3 µg/mL; in data set [6] it was 2.7 µg/mL; in [10] it was 5.5 µg/mL; in data set [11], 0.5 µg/mL. Also, in data set [7], the CC50 at 48 h was found to be 2.8 µg/mL. Further, the selectivity ratio in data set [12] was 14.
For `C[C@@H]1[C@H](O)[C@@H](C)/C=C/C=C/C=C/C=C/C=C/C=C/C=C/[C@H](O[C@@H]2O[C@H](C)[C@@H](O)[C@H](N)[C@@H]2O)C[C@@H]2O[C@](O)(C[C@@H](O)C[C@@H](O)[C@H](O)CC[C@@H](O)C[C@@H](O)CC(=O)O[C@H]1C)C[C@H](O)[C@H]2C(=O)O` [AMPHOTERICIN B], the MFC in data set [1] amounted to 5 µg/mL (≈ 5.41 µM); in [2], 1.3 µg/mL (≈ 1.41 µM); in data set [3], 5 µg/mL (≈ 5.41 µM); in data set [8] it was 2.5 µg/mL (≈ 2.71 µM); in [9], 2.5 µg/mL (≈ 2.71 µM). The minimum inhibitory concentration (MIC) is 1.3 µg/mL (≈ 1.41 µM) in data set [1]; 1.3 µg/mL (≈ 1.41 µM) in data set [2]; 1.3 µg/mL (≈ 1.41 µM) in data set [3]; 1.3 µg/mL (≈ 1.41 µM) in data set [8]; 2.5 µg/mL (≈ 2.71 µM) in data set [9]. The results for the half-maximal inhibitory concentration (IC50) in data set [10] and in data set [11] were 0.6 µg/mL (≈ 0.649 µM) and 0.9 µg/mL (≈ 0.974 µM), respectively. In data set [7], the CC50 at 48 h amounted to 6.5 µg/mL (≈ 7.03 µM). Moreover, the selectivity ratio in data set [12] worked out at 14.
In the case of `Brc1ccccc1Sc1cc2ccccc2[n+](CCCCCc2ccccc2)c1.[I-]`, the MFC in data set [1] is 20 µg/mL; in data set [2] it was over 20 µg/mL; in [3], over 20 µg/mL. The MIC in [1] was 5 µg/mL; in [2], 20 µg/mL; in data set [3], 2.5 µg/mL. Besides, the figures for the half-inhibitory concentration (IC50) in data set [4], in [5] and in data set [6] were 3 µg/mL, 10 µg/mL and 1 µg/mL, respectively. Further, the CC50 at 48 h in data set [7] came out at 10 µg/mL.
On to `FC(F)(F)c1ccc(Sc2cc3ccccc3[n+](CCCCCc3ccccc3)c2)cc1.[I-]`, for which the MFC in [1] was 10 µg/mL; in data set [2] it was over 20 µg/mL; in [3], over 20 µg/mL. For the same compound, the MIC was 5 µg/mL in [1], 20 µg/mL in data set [2] and over 20 µg/mL in data set [3]. The concentration for half-maximal inhibition (IC50) in data set [4] amounted to 2.7 µg/mL; in data set [5] it was 11 µg/mL; in data set [6], 15 µg/mL. For the same compound, the CC50 at 48 h in data set [7] came out at 10 µg/mL.
Consider `COc1ccc(Sc2cc3ccccc3[n+](CCCCCc3ccccc3)c2)cc1.[I-]`, for which the values for the MFC in data set [1], in data set [2] and in [3] were under 20 µg/mL, over 20 µg/mL and over 20 µg/mL, respectively. Further, the figures for the MIC in data set [1], in data set [2] and in [3] were 20 µg/mL, over 20 µg/mL and 20 µg/mL, respectively. Further, the IC50 is 15 µg/mL in data set [4], over 20 µg/mL in [5] and 4.5 µg/mL in data set [6]. For the same compound, in data set [7], the CC50 at 48 h was 10 µg/mL.
Regarding `[I-].c1ccc(Sc2cc3ccccc3[n+](CCCCCC3CCCCC3)c2)cc1`, the MFC is 2.5 µg/mL in data set [1]; 10 µg/mL in data set [2]; over 20 µg/mL in [3]; 20 µg/mL in [8]; 2.5 µg/mL in data set [9]. Also, the minimal inhibitory concentration (MIC) in data set [1] is 1.3 µg/mL; in [2], 5 µg/mL; in [3], 10 µg/mL; in [8], 20 µg/mL; in data set [9], 1.3 µg/mL. This compound showed an IC50 in data set [10] of 15 µg/mL. Moreover, the CC50 at 48 h in data set [7] is 4.6 µg/mL. Also, the selectivity ratio in data set [12] was 9.2.
Turning to `COc1ccccc1Sc1cc2ccccc2[n+](CCCCCc2ccccc2)c1.[I-]`, the MFC in data set [1], in data set [2] and in [3] was over 20 µg/mL in each case. Besides, the MIC in data set [1], in data set [2] and in data set [3] was over 20 µg/mL in each case. In addition, the IC50 in data set [4] was 15 µg/mL; in data set [5], over 20 µg/mL; in [6], 8 µg/mL. In data set [7], the CC50 at 48 h is 4.3 µg/mL.
As for `[I-].c1ccc(CCCCC[n+]2cc(Sc3ccccc3)cc3ccccc32)cc1`, the MFC in data set [1], in data set [2] and in [3] was over 20 µg/mL in each case. Further, the results for the MIC in [1], in data set [2] and in data set [3] were 5 µg/mL, 10 µg/mL and 1.3 µg/mL, respectively.
For the compound `Cc1ccc(Sc2cc3ccccc3[n+](CCCCCc3ccccc3)c2)cc1.[I-]`, the MFC was 5 µg/mL in data set [1], over 20 µg/mL in data set [2] and over 20 µg/mL in data set [3]. The minimal inhibitory concentration (MIC) in data set [1] was 2.5 µg/mL; in data set [2] it was over 20 µg/mL; in [3], over 20 µg/mL. Moreover, the IC50 was 1.2 µg/mL in data set [4], over 20 µg/mL in [5] and 16 µg/mL in data set [6]. Further, the CC50 at 48 h in data set [7] was determined as 4.2 µg/mL.
As for `Cc1cccc(Sc2cc3ccccc3[n+](CCCCCc3ccccc3)c2)c1.[I-]`, the results for the MFC in [1], in data set [2] and in data set [3] were 20 µg/mL, over 20 µg/mL and over 20 µg/mL, respectively. Further, the MIC was 2.5 µg/mL in data set [1], over 20 µg/mL in [2] and over 20 µg/mL in data set [3]. For the same compound, the IC50 is 1.4 µg/mL in data set [4], over 20 µg/mL in data set [5] and 20 µg/mL in [6]. Further, in [7], the CC50 at 48 h came out at 8.8 µg/mL.

The record behind these values is ChEMBL document CHEMBL1772938, “Optimization of 3-(phenylthio)quinolinium compounds against opportunistic fungal pathogens” (Eur J Med Chem, 2011).
